Results collected from several papers.
Lines come from different studies, so protocols differ.
CTSL: Procathepsin L (CTSL, Homo sapiens, UniProt P07711)

C=CC(C)(C)c1cc(/C=C/C(=O)c2ccc(O)cc2)c(OC)cc1O — remaining activity (CTSL; enzyme activity, inhibitor; 100 µM): 95.1%
COc1cc(-c2cncc3c2CN(C)Cc2cc(N4CCNCC4)ccc2-3)cc(OC)c1OC — remaining activity (Tau-tubulin kinase 2 (TTBK2, Homo sapiens, UniProt Q6IQ55); enzyme activity, inhibitor; 1 µM): 104%
CNc1ncc2c(/C=C/C(=O)N3CCC(OC)CC3)nn(Cc3cccc(C(F)(F)F)c3)c2n1 — remaining activity (Tyrosine-protein kinase Blk (BLK, Homo sapiens, UniProt P51451); enzyme activity, inhibitor, radiometric; 1 µM): 84%
C=CC(=O)N1CCC(COCC(=O)N2CCN(c3nc(-c4cnc(N)nc4C(F)F)nc(N4CCOC[C@@H]4C)n3)CC2)CC1 — remaining binding (Ephrin type-B receptor 1 (EPHB1, Homo sapiens, UniProt P54762); binding, competition with immobilised ligand; 1 µM): 100%
Nc1ncnc2c1ncn2[C@@H]1O[C@H](COP(=O)(O)OP(=O)(O)OP(=O)(O)OP(=O)(O)OP(=O)(O)OC[C@H]2O[C@@H](n3cnc4c(N)ncnc43)[C@H](O)[C@@H]2O)[C@@H](O)[C@H]1O — Km (Oxidized purine nucleoside triphosphate hydrolase (NUDT1, Homo sapiens, UniProt P36639); enzyme activity, substrate): 26 µM
Oc1ncnc2[nH]ncc12 — inhibition (Xanthine dehydrogenase/oxidase (XDH, Bos taurus, UniProt P80457); enzyme activity, inhibitor, absorbance; 53 µg/mL): 100%
O=Cc1nccc2c1[nH]c1ccccc12 — remaining activity (CTSL; enzyme activity, inhibitor; 100 µM): 150%
N=c1c[n+](N2CCOCC2)[n-]o1 — KI (inactivation) (NAD-dependent protein deacetylase sirtuin-1 (SIRT1, Homo sapiens, UniProt Q96EB6); enzyme activity, inhibitor): 27 µM
O=C1/C(=C/c2ccc(O)c(O)c2)COc2cc(O)ccc21 — remaining activity (CTSL; enzyme activity, inhibitor; 100 µM): 26.7%
Cc1cc([C@@H](C)Nc2ccccc2C(=O)O)c2nc(N3CCC(F)(F)CC3)c(C#N)c(=O)n2c1 — remaining binding (Serine/threonine-protein kinase STK11 (STK11, Homo sapiens, UniProt Q15831); binding, competition with immobilised ligand; 1 µM): 92%
